Assay results from ChEMBL document CHEMBL1221306, “Synthesis, activity, and pharmacokinetic properties of a series of conformationally-restricted thiourea analogs as novel hepatitis C virus inhibitors” (Bioorg Med Chem, 2010).

Experiments:
[1] = tested on: Hepatitis C virus; test: Antiviral activity against HCV1b infected in human HuH7 cells assessed as inhibition of viral replication after 24 hrs; type: functional, organism-based, Hepacivirus hominis; settings: genotype 1b, Huh-7, 24 h
[2] = Cytotoxicity against human HuH7 cells after 24 hrs; type: cell-based, Huh-7
[3] = AUC in Sprague-Dawley rat at 25 mg/kg, po; type: ADME, organism-based; set-up: dose 25 mg/kg, route oral; settings: plasma
Summary of the method: (§1)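 Male rats (330–380 g, 9–10 weeks old, n = 3) were given the compound as a solution in DMA/propylene glycol (20:80, v/v), either iv at 5 mg/kg or po at 25 mg/kg. Rats were fasted and had jugular-vein cannulae. Blood was sampled at 0, 2, 5 (iv only) and 15 min, 30 min, and 1, 2, 4, 6, 8 and 24 h. Plasma was assayed by HPLC–MS/MS and analysed non-compartmentally.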

[4] = Volume of distribution at steady state in Sprague-Dawley rat at 5 mg/kg, iv; type: ADME, organism-based; set-up: dose 5 mg/kg, route intravenous; settings: in vivo, read-out: Vdss; summary of the method: as §1
[5] = Cmax in Sprague-Dawley rat at 25 mg/kg, po; type: ADME, organism-based; set-up: dose 25 mg/kg, route oral; settings: in vivo; summary of the method: as §1
[6] = Clearance in Sprague-Dawley rat at 5 mg/kg, iv; type: ADME, organism-based; set-up: dose 5 mg/kg, route intravenous; settings: in vivo; summary of the method: as §1
[7] = Oral bioavailability in Sprague-Dawley rat at 25 mg/kg; type: ADME, organism-based; settings: in vivo; summary of the method: as §1
[8] = Tmax in Sprague-Dawley rat at 25 mg/kg, po; type: ADME, organism-based; set-up: dose 25 mg/kg, route oral; settings: in vivo; summary of the method: as §1
[9] = AUC in Sprague-Dawley rat at 5 mg/kg, iv; type: ADME, organism-based; set-up: dose 5 mg/kg, route intravenous; settings: plasma; summary of the method: as §1
[10] = Half life in Sprague-Dawley rat at 5 mg/kg, iv; type: ADME, organism-based; set-up: dose 5 mg/kg, route intravenous; settings: in vivo; summary of the method: as §1
[11] = Half life in Sprague-Dawley rat at 25 mg/kg, po; type: ADME, organism-based; set-up: dose 25 mg/kg, route oral; settings: in vivo; summary of the method: as §1

**Q.** Which EC50 [1] does the source give for NC(=S)Nc1ccc2c(c1)Cc1ccccc1-2 here?
**A.** 2.09 µM

**Q.** And the CC50 at 24 h [2]?
**A.** > 50 µM

**Q.** For NC(=S)Nc1ccc2c(c1)Cc1cc(Br)ccc1-2, which AUC [3] is on record?
**A.** 294 ng·h/mL

**Q.** What about the EC50 [1] of the same compound?
**A.** 0.3 µM

**Q.** And the CC50 at 24 h [2]?
**A.** > 50 µM

**Q.** And the Vd [4]?
**A.** 2.8 L/kg

**Q.** What about the Cmax [5] of the same compound?
**A.** 106 ng/mL

**Q.** What about the clearance [6] of the same compound?
**A.** 17 mL/min/kg

**Q.** What about the bioavailability [7] of the same compound?
**A.** 1.2%

**Q.** And the Tmax [8]?
**A.** 0.7 h

**Q.** What about the AUC [9] of the same compound?
**A.** 4940 ng·h/mL

**Q.** What about the half-life [10] of the same compound?
**A.** 2.6 h

**Q.** And the half-life [11]?
**A.** 3.8 h

**Q.** For NC(=S)Nc1ccc2c(c1)C(=O)c1cc(Br)ccc1-2, which AUC [3] is on record?
**A.** 43 ng·h/mL

**Q.** And the EC50 [1]?
**A.** 0.57 µM

**Q.** And the CC50 at 24 h [2]?
**A.** > 50 µM

**Q.** What about the Vd [4] of the same compound?
**A.** 2 L/kg

**Q.** What about the Cmax [5] of the same compound?
**A.** 65.3 ng/mL

**Q.** What about the clearance [6] of the same compound?
**A.** 127 mL/min/kg

**Q.** And the bioavailability [7]?
**A.** 1.3%

**Q.** What about the Tmax [8] of the same compound?
**A.** 0.25 h

**Q.** What about the AUC [9] of the same compound?
**A.** 655 ng·h/mL

**Q.** And the half-life [10]?
**A.** 1.4 h

**Q.** What about the half-life [11] of the same compound?
**A.** 1.7 h

**Q.** Which results are given for NC(=S)Nc1ccc2c(c1)-c1ccccc1C2=O?
**A.** EC50 [1]: 21 µM; CC50 at 24 h [2]: > 50 µM

**Q.** Which EC50 [1] does the source give for COc1cc2c(cc1NC(N)=S)oc1ccccc12 here?
**A.** 5.51 µM

**Q.** What about the CC50 at 24 h [2] of the same compound?
**A.** > 50 µM

**Q.** With CCn1c2ccccc2c2cc(NC(N)=S)ccc21 as the compound, how does the EC50 [1] read?
**A.** 7.55 µM

**Q.** And the CC50 at 24 h [2]?
**A.** > 50 µM

**Q.** With NC(=S)Nc1ccc2oc(=O)c3ccccc3c2c1 as the compound, how does the EC50 [1] read?
**A.** > 50 µM

**Q.** What about the CC50 at 24 h [2] of the same compound?
**A.** > 50 µM

**Q.** With NC(=S)Nc1ccc2c(c1)N1CCN=C1S2 as the compound, how does the EC50 [1] read?
**A.** > 50 µM

**Q.** And the CC50 at 24 h [2]?
**A.** > 50 µM

**Q.** Which EC50 [1] does the source give for NC(=S)Nc1ccc2cn[nH]c2c1 here?
**A.** > 50 µM

**Q.** What about the CC50 at 24 h [2] of the same compound?
**A.** > 50 µM

**Q.** Which results are given for NC(=S)Nc1ccc2nn[nH]c2c1?
**A.** EC50 [1]: > 50 µM; CC50 at 24 h [2]: > 50 µM

**Q.** For NC(=S)Nc1ccc2[nH]ncc2c1, which EC50 [1] is on record?
**A.** > 50 µM

**Q.** What about the CC50 at 24 h [2] of the same compound?
**A.** > 50 µM

**Q.** With NC(=O)Nc1ccc2c(c1)Cc1cc(Br)ccc1-2 as the compound, how does the EC50 [1] read?
**A.** > 50 µM

**Q.** What about the CC50 at 24 h [2] of the same compound?
**A.** > 50 µM

**Q.** With S=C(Nc1ccccc1)Nc1ccc2c(c1)Cc1cc(Br)ccc1-2 as the compound, how does the EC50 [1] read?
**A.** 42.8 µM

**Q.** And the CC50 at 24 h [2]?
**A.** 46.2 µM

**Q.** What does the source list for S=C(NCc1ccccc1)Nc1ccc2c(c1)Cc1cc(Br)ccc1-2?
**A.** EC50 [1]: > 50 µM; CC50 at 24 h [2]: > 50 µM

**Q.** For S=C(Nc1ccc2c(c1)Cc1cc(Br)ccc1-2)Nc1cccc2ccccc12, which EC50 [1] is on record?
**A.** 15.4 µM

**Q.** And the CC50 at 24 h [2]?
**A.** > 50 µM

**Q.** With S=C(Nc1ccc(N2CCOCC2)cc1)Nc1ccc2c(c1)Cc1cc(Br)ccc1-2 as the compound, how does the EC50 [1] read?
**A.** 34.1 µM

**Q.** What about the CC50 at 24 h [2] of the same compound?
**A.** 18.1 µM

**Q.** What does the source list for S=C(Nc1cccnc1)Nc1ccc2c(c1)Cc1cc(Br)ccc1-2?
**A.** EC50 [1]: > 50 µM; CC50 at 24 h [2]: 19.7 µM

**Q.** Which EC50 [1] does the source give for CNC(=S)Nc1ccc2c(c1)Cc1cc(Br)ccc1-2 here?
**A.** > 50 µM

**Q.** What about the CC50 at 24 h [2] of the same compound?
**A.** > 50 µM

**Q.** What does the source list for CCNC(=S)Nc1ccc2c(c1)Cc1cc(Br)ccc1-2?
**A.** EC50 [1]: > 50 µM; CC50 at 24 h [2]: > 50 µM

**Q.** Which EC50 [1] does the source give for NC(=S)Nc1ccc2c(c1)Cc1cc(N)ccc1-2 here?
**A.** > 50 µM

**Q.** And the CC50 at 24 h [2]?
**A.** > 50 µM

**Q.** With CN(C)c1ccc2c(c1)Cc1cc(NC(N)=S)ccc1-2 as the compound, how does the EC50 [1] read?
**A.** 1.11 µM

**Q.** And the CC50 at 24 h [2]?
**A.** > 50 µM

**Q.** Which EC50 [1] does the source give for CCN(CC)c1ccc2c(c1)Cc1cc(NC(N)=S)ccc1-2 here?
**A.** 0.83 µM

**Q.** What about the CC50 at 24 h [2] of the same compound?
**A.** > 50 µM

**Q.** With CCCN(CCC)c1ccc2c(c1)Cc1cc(NC(N)=S)ccc1-2 as the compound, how does the EC50 [1] read?
**A.** 0.44 µM

**Q.** What about the CC50 at 24 h [2] of the same compound?
**A.** 19.5 µM

**Q.** What does the source list for CCCCN(CCCC)c1ccc2c(c1)Cc1cc(NC(N)=S)ccc1-2?
**A.** EC50 [1]: 0.72 µM; CC50 at 24 h [2]: 40.7 µM

**Q.** What does the source list for NC(=S)Nc1ccc2c(c1)Cc1cc(N(Cc3ccccc3)Cc3ccccc3)ccc1-2?
**A.** EC50 [1]: 0.39 µM; CC50 at 24 h [2]: 35.6 µM

**Q.** Which EC50 [1] does the source give for CCCNc1ccc2c(c1)Cc1cc(NC(N)=S)ccc1-2 here?
**A.** 0.42 µM

**Q.** And the CC50 at 24 h [2]?
**A.** > 50 µM

**Q.** What does the source list for CCCCNc1ccc2c(c1)Cc1cc(NC(N)=S)ccc1-2?
**A.** EC50 [1]: 0.38 µM; CC50 at 24 h [2]: > 50 µM

**Q.** Which EC50 [1] does the source give for NC(=S)Nc1ccc2c(c1)Cc1cc(NCc3ccccc3)ccc1-2 here?
**A.** 0.49 µM

**Q.** And the CC50 at 24 h [2]?
**A.** > 50 µM

**Q.** For NC(=S)Nc1cccc(Oc2ccccc2)c1, which CC50 at 24 h [2] is on record?
**A.** > 50 µM
